pIC50: −log10 of the molar value. Active and inactive are the calls of the source. No cut-off for these calls is given here.
Legend:
MDA-MB-231 [1] = experiment: Induction of apoptosis in human MDA-MB-231 cells assessed as early apoptotic cells at 0.03 uM after 48 hrs by annexin V-FITC/propidium iodide staining-based flow cytometric analysis (reference value: […]); assay type: functional
MDA-MB-231 [2] = experiment: Induction of apoptosis in human MDA-MB-231 cells assessed as late apoptotic cells at 0.3 uM after 24 hrs by annexin V-FITC/propidium iodide staining-based flow cytometric analysis (reference value: 2.67%); assay type: functional
[3] = target: T1, Proto-oncogene tyrosine-protein kinase Src (Homo sapiens, UniProt P12931)
MDA-MB-231 [4] = experiment: Antitumor activity against human MDA-MB-231 cells xenografted in mouse assessed as tumor growth inhibition at 40 mg/kg/day, po; assay type: functional, organism-based
Summary of the method: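 Oral daily dosing at 40 mg kg−1 d−1 began once MDA-MB-231 xenografts reached about 200 mm3; three mice per group; tumor volume tracked.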

[5] = target: T1, Proto-oncogene tyrosine-protein kinase Src; remark: listed apart in the source
[6] = target: Cyclin-dependent kinase 7 (Homo sapiens, UniProt P50613); experiment: Inhibition of human CDK7
Summary of the method: (§1)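 Recombinant human protein kinases screened through the Eurofins KinaseProfiler service. IC50 values are means of two independent experiments.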

Rattus norvegicus [7] = experiment: Apparent volume of distribution at steady state in Sprague-Dawley rat at 10 mg/kg, po by LC/MS analysis; assay type: ADME, organism-based; design: dose 10 mg/kg, route oral; conditions: in vivo
Summary of the method: (§2)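 Single oral gavage dose in male Sprague-Dawley rats fasted overnight; serial blood drawn via surgically placed jugular vein catheters at set times, plasma separated at once and measured by HPLC-MS/MS; noncompartmental parameters fitted; n=5.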

MDA-MB-435 = experiment: Cytotoxicity against human MDA-MB-435 cells assessed as cell viability after 72 hrs by MTT assay; assay type: functional, cell-based; conditions: MDA-MB-435, 72 h
MDA-MB-231 [8] = experiment: Antimigratory activity against human MDA-MB-231 cells at >0.03 uM after 20 hrs by wound healing assay; assay type: functional, cell-based
Summary of the method: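 MDA-MB-231 monolayers grown to confluence, scratched with a sterile pipet tip, rinsed with saline, then kept in DMEM containing vehicle or compound; wound images taken after 20 h and analysed.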

[9] = target: Glycogen synthase kinase-3 beta (Homo sapiens, UniProt P49841); experiment: Inhibition of human GSK3beta; summary of the method: as §1
[10] = target: Tyrosine-protein kinase Yes (Homo sapiens, UniProt P07947); experiment: Inhibition of human Yes
Summary of the method: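 Recombinant human kinase assayed in Eurofins KinaseProfiler panel; IC50 reported as mean of two independent experiments.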

[11] = Clearance in Sprague-Dawley rat at 10 mg/kg, po by LC/MS analysis; assay type: ADME, organism-based; design: dose 10 mg/kg, route oral; conditions: in vivo; summary of the method: as §2
[12] = target: Serine/threonine-protein kinase Chk1 (Homo sapiens, UniProt O14757); experiment: Inhibition of human CHK1; summary of the method: as §1
[13] = target: Serine/threonine-protein kinase pim-1 (Homo sapiens, UniProt P11309); experiment: Inhibition of human Pim1; summary of the method: as §1
MDA-MB-231 [14] = experiment: Cell cycle arrest in human MDA-MB-231 cells assessed as accumulation at G0/G1 phase at 0.1 to 0.3 uM after 24 to 48 hrs by flow cytometric analysis; assay type: functional, cell-based
BT-474 = experiment: Cytotoxicity against human BT474 cells assessed as cell viability after 72 hrs by MTT assay; assay type: functional, cell-based; conditions: BT-474, 72 h
Mus musculus = experiment: In vivo inhibition of MEK phosphorylation in tumor of SCID mouse xenografted with human MDA-MB-231 cells at 30 mg/kg/day, po administered for 18 days measured post last dose by immunohistochemical analysis relative to vehicle-treated control; assay type: functional, organism-based
Summary of the method: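 SCID mice carrying subcutaneous MDA-MB-231 xenografts received oral dosing once daily for 18 days (vehicle 25% PEG400 plus 5% DMSO in sterile water); at the end, tumors formalin-fixed and paraffin-embedded, 4–8 μm sections immunostained (Ki67, phospho-proteins) or TUNEL/AP-Red labelled, and compared with control.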

[15] = Tmax in Sprague-Dawley rat at 10 mg/kg, po by LC/MS analysis; assay type: ADME, organism-based; design: dose 10 mg/kg, route oral; conditions: in vivo
Summary of the method: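 Male Sprague-Dawley rats fitted with jugular vein catheters and fasted overnight, then given a single 10 mg/kg oral gavage dose; n=5. Serial blood samples were spun at once to plasma and analysed by LC-MS/MS. Noncompartmental parameters were fitted.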

MDA-MB-231 [16] = experiment: Antiproliferative activity against human MDA-MB-231 cells assessed as inhibition of colony formation at >0.01 uM after 12 days by crystal violet staining-based assay; assay type: functional, cell-based
Summary of the method: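 MDA-MB-231 cells plated at 5000 per well and treated the next day with vehicle or compound, medium refreshed every 4 days; after 12 days, colonies fixed in methanol, crystal violet stained and photographed.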

MDA-MB-231 [17] = experiment: Antitumor activity against human MDA-MB-231 cells xenografted in SCID mouse assessed as tumor growth inhibition at 7.5 to 15 mg/kg/day, po qd administered for 18 days measured every 3 days during compound dosing; assay type: functional, organism-based
Summary of the method: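 SCID mice (5–6 weeks) were injected subcutaneously with 100 μL of exponential-phase MDA-MB-231 cells (5 × 10^7 per mL). They were randomized at 150–200 mm3 tumor volume (6 per group) and dosed orally once daily for 18 days in sterile water with 25% PEG400 plus 5% DMSO, with a vehicle group. Tumor volume (ab2/2) was measured every 3 days.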

[18] = target: Cyclin-dependent kinase 2 (Homo sapiens, UniProt P24941); experiment: Inhibition of human CDK2; summary of the method: as §1
MDA-MB-231 [19] = experiment: Inhibition of ERK phosphorylation in human MDA-MB-231 cells at 0.001 to 1 uM after 20 hrs by Western blot analysis; assay type: cell-based
Summary of the method: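 MDA-MB-231 cells exposed to a concentration series for 20 h at 37 °C, then washed in ice-cold saline and lysed in RIPA buffer with protease cocktail. Lysates were cleared at 12 000 rpm for 10 min at 4 °C and protein measured by Bradford. Equal protein was run on SDS-PAGE, transferred to PVDF and immunoblotted for phospho-proteins.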

Rattus norvegicus [20] = experiment: AUC (0 to infinity) in Sprague-Dawley rat at 10 mg/kg, po by LC/MS analysis; assay type: ADME, organism-based, Plasma; design: time infinity, dose 10 mg/kg, route oral; conditions: in vivo; summary of the method: as §2
MDA-MB-231 [21] = experiment: Induction of apoptosis in human MDA-MB-231 cells after 24 to 48 hrs by annexin V-FITC/propidium iodide staining-based flow cytometric analysis; assay type: functional, cell-based
[22] = target: Protein kinase C alpha type (Homo sapiens, UniProt P17252); experiment: Inhibition of human PKCalpha; summary of the method: as §1
Bcr/Abl fusion protein = Bcr/Abl fusion protein (Homo sapiens, UniProt P00519); experiment: Inhibition of human BCR/ABL; assay type: protein assay
Summary of the method: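 Recombinant human BCR-ABL kinase, tested as part of a selected kinase panel through a commercial kinase-profiling service. IC50 is the mean of two independent experiments.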

[23] = target: RAC-beta serine/threonine-protein kinase (Homo sapiens, UniProt P31751); experiment: Inhibition of human PKBbeta; summary of the method: as §1
MDA-MB-453 = experiment: Cytotoxicity against human MDA-MB-453 cells assessed as cell viability after 72 hrs by MTT assay; assay type: functional, cell-based; conditions: MDA-MB-453, 72 h
MDA-MB-231 [24] = experiment: Induction of apoptosis in human MDA-MB-231 cells assessed as early apoptotic cells at 0.1 uM after 48 hrs by annexin V-FITC/propidium iodide staining-based flow cytometric analysis (reference value: […]); assay type: functional

T1 sequence (P12931 2-536 limits assumed): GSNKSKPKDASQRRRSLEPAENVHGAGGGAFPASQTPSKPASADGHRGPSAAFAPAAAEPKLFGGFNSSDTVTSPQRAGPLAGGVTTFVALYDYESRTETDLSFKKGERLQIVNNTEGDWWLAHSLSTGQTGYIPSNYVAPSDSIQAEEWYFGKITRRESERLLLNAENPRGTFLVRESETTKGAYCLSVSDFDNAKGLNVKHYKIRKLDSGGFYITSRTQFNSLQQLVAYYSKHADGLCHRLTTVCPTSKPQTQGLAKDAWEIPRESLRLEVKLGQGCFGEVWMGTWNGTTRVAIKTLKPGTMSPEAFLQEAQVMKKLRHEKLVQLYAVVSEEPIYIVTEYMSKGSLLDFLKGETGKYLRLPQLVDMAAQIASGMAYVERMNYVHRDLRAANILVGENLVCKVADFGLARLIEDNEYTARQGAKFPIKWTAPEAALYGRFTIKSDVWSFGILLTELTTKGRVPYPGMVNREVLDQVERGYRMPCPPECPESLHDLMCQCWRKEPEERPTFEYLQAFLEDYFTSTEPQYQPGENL
Sequence of RAC-beta serine/threonine-protein kinase (P31751 whole entry): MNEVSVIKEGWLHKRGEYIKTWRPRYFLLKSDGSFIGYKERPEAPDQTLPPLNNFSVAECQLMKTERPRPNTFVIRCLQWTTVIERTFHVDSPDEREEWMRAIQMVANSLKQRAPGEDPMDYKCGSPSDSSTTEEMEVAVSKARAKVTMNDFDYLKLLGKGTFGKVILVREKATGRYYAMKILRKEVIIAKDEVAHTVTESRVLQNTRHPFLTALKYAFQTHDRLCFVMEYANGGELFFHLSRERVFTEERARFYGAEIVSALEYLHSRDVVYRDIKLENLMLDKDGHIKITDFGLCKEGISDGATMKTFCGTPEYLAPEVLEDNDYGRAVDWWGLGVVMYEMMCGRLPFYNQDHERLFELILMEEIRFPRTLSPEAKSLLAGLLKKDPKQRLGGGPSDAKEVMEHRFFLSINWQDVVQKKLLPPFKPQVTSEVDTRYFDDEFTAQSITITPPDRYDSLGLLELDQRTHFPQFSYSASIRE
Sequence of Bcr/Abl fusion protein (P00519 whole entry, the tested form may be a part): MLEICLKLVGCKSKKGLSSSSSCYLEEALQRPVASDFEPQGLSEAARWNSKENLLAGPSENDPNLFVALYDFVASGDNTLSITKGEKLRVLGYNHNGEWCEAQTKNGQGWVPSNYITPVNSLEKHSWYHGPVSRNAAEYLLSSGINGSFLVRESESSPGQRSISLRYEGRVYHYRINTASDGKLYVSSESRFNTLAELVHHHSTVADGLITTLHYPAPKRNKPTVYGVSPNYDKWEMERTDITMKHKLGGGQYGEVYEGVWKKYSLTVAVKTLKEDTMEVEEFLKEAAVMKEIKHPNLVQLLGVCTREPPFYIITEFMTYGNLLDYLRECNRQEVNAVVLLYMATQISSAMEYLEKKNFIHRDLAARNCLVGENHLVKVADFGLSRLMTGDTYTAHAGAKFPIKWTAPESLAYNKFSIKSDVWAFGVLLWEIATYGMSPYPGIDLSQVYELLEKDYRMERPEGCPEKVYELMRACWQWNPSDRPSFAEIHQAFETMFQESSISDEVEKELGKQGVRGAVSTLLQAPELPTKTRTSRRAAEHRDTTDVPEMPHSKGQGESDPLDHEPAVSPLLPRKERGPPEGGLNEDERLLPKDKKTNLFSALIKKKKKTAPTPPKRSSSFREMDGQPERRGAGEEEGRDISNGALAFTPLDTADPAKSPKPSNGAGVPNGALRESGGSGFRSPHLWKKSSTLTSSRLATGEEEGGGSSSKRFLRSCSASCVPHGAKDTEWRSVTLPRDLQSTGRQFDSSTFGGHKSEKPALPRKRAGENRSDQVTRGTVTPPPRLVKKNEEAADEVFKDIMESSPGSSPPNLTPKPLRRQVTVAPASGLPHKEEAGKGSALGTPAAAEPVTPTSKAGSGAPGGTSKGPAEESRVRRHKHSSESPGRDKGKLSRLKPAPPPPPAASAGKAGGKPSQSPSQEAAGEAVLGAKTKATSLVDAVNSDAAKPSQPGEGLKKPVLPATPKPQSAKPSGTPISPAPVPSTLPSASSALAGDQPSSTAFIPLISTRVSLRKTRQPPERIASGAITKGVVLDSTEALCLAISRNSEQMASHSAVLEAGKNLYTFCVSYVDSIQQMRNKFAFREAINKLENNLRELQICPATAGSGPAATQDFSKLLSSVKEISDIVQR
Sequence of Bcr/Abl fusion protein (P11274 whole entry, further chain, the tested form may be a part): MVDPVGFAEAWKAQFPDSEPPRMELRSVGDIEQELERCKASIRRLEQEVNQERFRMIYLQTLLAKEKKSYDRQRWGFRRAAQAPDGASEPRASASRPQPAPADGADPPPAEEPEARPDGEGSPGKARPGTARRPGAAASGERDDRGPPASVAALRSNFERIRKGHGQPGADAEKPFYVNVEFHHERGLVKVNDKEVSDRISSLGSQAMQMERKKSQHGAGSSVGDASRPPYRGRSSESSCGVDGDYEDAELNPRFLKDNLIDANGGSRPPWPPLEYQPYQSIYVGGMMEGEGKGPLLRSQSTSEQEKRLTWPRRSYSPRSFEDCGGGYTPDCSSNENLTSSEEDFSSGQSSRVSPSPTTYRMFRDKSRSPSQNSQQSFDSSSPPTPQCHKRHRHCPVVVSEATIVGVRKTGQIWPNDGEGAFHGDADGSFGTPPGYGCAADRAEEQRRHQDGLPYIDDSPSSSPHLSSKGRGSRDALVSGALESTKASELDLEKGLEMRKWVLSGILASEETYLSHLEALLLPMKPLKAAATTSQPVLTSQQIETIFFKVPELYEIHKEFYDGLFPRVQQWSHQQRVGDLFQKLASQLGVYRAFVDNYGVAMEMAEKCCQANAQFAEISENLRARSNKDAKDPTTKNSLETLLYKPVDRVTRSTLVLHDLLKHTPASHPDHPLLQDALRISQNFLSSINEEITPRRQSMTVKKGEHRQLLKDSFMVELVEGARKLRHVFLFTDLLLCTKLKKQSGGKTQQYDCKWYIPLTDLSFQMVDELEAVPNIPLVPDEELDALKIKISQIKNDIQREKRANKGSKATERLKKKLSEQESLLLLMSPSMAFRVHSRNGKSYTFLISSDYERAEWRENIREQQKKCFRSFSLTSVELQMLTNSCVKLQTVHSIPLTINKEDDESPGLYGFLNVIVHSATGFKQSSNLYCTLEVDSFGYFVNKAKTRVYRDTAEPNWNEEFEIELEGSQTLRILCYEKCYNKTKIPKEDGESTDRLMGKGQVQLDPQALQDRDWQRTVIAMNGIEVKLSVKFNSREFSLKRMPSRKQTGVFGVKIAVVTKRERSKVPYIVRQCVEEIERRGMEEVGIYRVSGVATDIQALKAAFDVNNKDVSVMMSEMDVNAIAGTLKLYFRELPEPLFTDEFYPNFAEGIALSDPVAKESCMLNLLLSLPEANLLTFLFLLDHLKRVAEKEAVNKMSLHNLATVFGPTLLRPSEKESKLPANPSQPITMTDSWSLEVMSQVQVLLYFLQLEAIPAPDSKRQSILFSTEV
Sequence of Cyclin-dependent kinase 7 (P50613 whole entry): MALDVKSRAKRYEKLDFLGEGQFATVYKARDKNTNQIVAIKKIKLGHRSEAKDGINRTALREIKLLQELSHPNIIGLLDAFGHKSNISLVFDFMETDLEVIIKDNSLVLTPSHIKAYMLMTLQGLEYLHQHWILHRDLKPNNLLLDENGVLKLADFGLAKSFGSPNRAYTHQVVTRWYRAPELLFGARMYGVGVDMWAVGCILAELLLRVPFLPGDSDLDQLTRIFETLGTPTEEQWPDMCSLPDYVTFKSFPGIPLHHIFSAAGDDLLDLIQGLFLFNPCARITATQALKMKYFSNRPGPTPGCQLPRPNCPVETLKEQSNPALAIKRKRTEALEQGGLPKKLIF
Sequence of Glycogen synthase kinase-3 beta (P49841 whole entry): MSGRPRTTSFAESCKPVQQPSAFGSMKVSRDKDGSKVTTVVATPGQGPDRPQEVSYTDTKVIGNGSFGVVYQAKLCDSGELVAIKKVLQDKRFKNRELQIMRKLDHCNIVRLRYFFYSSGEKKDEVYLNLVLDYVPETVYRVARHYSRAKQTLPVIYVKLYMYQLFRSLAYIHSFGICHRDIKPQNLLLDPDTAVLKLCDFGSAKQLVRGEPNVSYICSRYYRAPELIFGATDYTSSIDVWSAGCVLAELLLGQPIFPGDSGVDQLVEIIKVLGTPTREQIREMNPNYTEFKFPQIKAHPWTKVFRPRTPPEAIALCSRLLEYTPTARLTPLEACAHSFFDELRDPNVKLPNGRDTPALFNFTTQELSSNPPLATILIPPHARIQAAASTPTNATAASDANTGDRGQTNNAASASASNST

CCn1nc(C#Cc2cc(C(=O)Nc3ccc(CN4CCN(C)CC4)c(C(F)(F)F)c3)ccc2C)c2c(N)ncnc21
Activity (MDA-MB-231 [1]): 3.23%
Activity (MDA-MB-231 [2]): 15.5%
pIC50 [3]: 7.52
TGI (MDA-MB-231 [4]): Active
pIC50 [5]: 9.05
pIC50 [6]: < 5.00
Vdss(app) (Rattus norvegicus [7]): 38.57 L/kg
pIC50 (MDA-MB-435): 8.30
Activity (MDA-MB-231 [8]): Active
pIC50 [9]: < 5.00
pIC50 [10]: 9.10
CL/F [11]: 35 mL/min/kg
pIC50 [12]: < 5.00
pIC50 [13]: < 5.00
Activity (MDA-MB-231 [14]): Active
pIC50 (BT-474): < 5.00
inhibition (Mus musculus): Active
Tmax [15]: 12 h
inhibition (MDA-MB-231 [16]): Active
TGI (MDA-MB-231 [17]): Active
pIC50 [18]: < 5.00
inhibition (MDA-MB-231 [19]): Active
AUC (Rattus norvegicus [20]): 4772.5 µg/L/h
Activity (MDA-MB-231 [21]): Dose-dependent effect
pIC50 [22]: < 5.00
pIC50 (Bcr/Abl fusion protein): 9.00
pIC50 [23]: < 5.00
pIC50 (MDA-MB-453): 6.49
Activity (MDA-MB-231 [24]): 13.9%
